Results taken from ChEMBL document CHEMBL1157311, “Aurilides B and C, cancer cell toxins from a Papua New Guinea collection of the marine cyanobacterium Lyngbya majuscula” (2006).

Tests used:
[1] = Cytotoxicity against mouse Neuro2a cells after 48 hrs by MTT assay; type: functional; conditions: N2a, read-out: LC50 (the source's name)
How it was run: (§1)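 Cells seeded at 6000/well and grown 24 h, then given test chemicals dissolved in DMSO and diluted in serum-free medium (DMSO under 0.5% final). Viability read by MTT reduction after 48 h exposure; LC50 reported. Method follows Alley et al.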

[2] = tested on: NCI-H460; assay: Cytotoxicity against human NCI-H460 cells after 48 hrs by MTT assay; type: functional; conditions: NCI-H460, 48 h, read-out: LC50 (the source's name); how it was run: as §1

Question: Which CC50 [1] does the source give for CC/C=C(\C)[C@H]1OC(=O)[C@H](C)N(C)C(=O)[C@H](C(C)C)NC(=O)CN(C)C(=O)[C@H]([C@H](C)CC)N(C)C(=O)[C@H](C(C)C)NC(=O)[C@@H](C(C)C)OC(=O)/C(C)=C/C[C@H](O)[C@@H]1C [AURILIDE C] here?
Answer: Its CC50 is 50 nM.

Question: And the CC50 [2]?
Answer: The CC50 was 130 nM.
